Test results taken from ChEMBL document CHEMBL1134598, “Synthesis, ionotropic glutamate receptor binding affinity, and structure-activity relationships of a new set of 4,5-dihydro-8-heteroaryl-4-oxo-1,2,4-triazolo[1,5-a]quinoxaline-2-carboxylates analogues of TQX-173” (J Med Chem, 2001).

Experiments:
[1] = Antagonism at NMDA receptor in mouse cortical wedge preparation expressed as concentration that inhibits by 50% depolarizations induced by 5 uM AMPA; type: functional; conditions: in the assay text read “5 uM NMDA” for “5 uM AMPA”
Summary of the method: (§1)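 Mouse cortical wedges, gray matter perfused with Mg2+-free medium. Agonists (5 µM AMPA or 5 µM NMDA) applied for 2 min every 15 min until control peaks stabilised, then continuous superfusion with antagonist while agonist applications continued. IC50 from depolarization peaks with agonist plus antagonist compared to control peaks; four separate determinations.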

Glutamate NMDA receptor [2] = assay: Ability to displace [3H]glycine from NMDA receptor in rat corticaln membranes; type: cell membranes
Glutamate NMDA receptor [3] = assay: Inhibition of [3H]-(+)-MK-801 binding to NMDA receptor ion-channel complex of rat cortical memembranes; type: protein-complex assay
Summary of the method: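 Rat cortical membranes washed in 5 mM Tris-HCl pH 7.4 with 0.08% Triton X-100, 0.2-0.3 mg protein/tube. Incubated with 2.5 nM [3H]-(+)-MK-801, 10 µM glutamate and 0.1 µM glycine at room temperature for 120 min. IC50 or % inhibition at 100 µM; three or four determinations in triplicate.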

[4] = molecular target: Glutamate receptor ionotropic, kainate; assay: Inhibition of [3H]KA binding to kainate receptor of rat brain membranes; type: cell membranes, Membrane
[5] = molecular target: Glutamate receptor ionotropic, AMPA (Rattus norvegicus, UniProt P19490+P19491+P19492+P19493); assay: Binding affinity at ionotropic glutamate receptor AMPA in rat cortical membranes [3H]AMPA displacement.; type: cell membranes
[6] = molecular target: Glutamate receptor ionotropic, AMPA (Mus musculus, UniProt P23818+P23819+Q9Z2W8+Q9Z2W9); assay: Antagonism at ionotropic glutamate receptor AMPA in mouse cortical wedge preparation; type: functional
Summary of the method: as §1, with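 “wedges” for “wedges, gray matter”, “medium; AMPA” for “medium. Agonists”, “µM)” for “µM AMPA or 5 µM NMDA)”, “with” for “to”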

[7] = Antagonism at NMDA receptor in mouse cortical wedge preparation expressed as concentration that inhibits by 50% depolarizations induced by 5 uM NMDA
[8] = molecular target: T1, Glutamate NMDA receptor (Rattus norvegicus) (UniProt P35439+Q00959+Q00960+Q00961+Q62645+Q8VHN2+Q9R1M7); assay: Inhibition of [3H]- glycine binding to NMDA receptor of rat membrane; parameters: concentration or dose not given beside the values; conditions: concentration not given here
Summary of the method: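 Rat cortical synaptic membranes, [3H]glycine at 10 nM (KD 75 nM under these conditions). Compounds from 1 mM stock in 50% DMSO, diluted in buffer; four to six concentrations in triplicate, three or four displacement curves. IC50 converted to Ki by Cheng-Prusoff.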

[9] = molecular target: T1, Glutamate NMDA receptor (Rattus norvegicus); assay: Percent inhibition of stimulated [3H](+)-MK-801 binding against N-methyl-D-aspartate glutamate receptor; type: protein-complex assay; conditions: concentration not given here
Summary of the method: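 Rat cortical membranes washed in 5 mM Tris-HCl pH 7.4 containing 0.08% Triton X-100, then put through further resuspension/centrifugation cycles. Incubation for 120 min at room temperature with 2.5 nM [3H]-(+)-MK-801, 10 µM glutamate and 0.1 µM glycine. Percent inhibition of specific binding at 100 µM; three or four determinations in triplicate.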

Glutamate NMDA receptor [10] = assay: Ability to displace [3H]glycine from NMDA receptor in rat cortical membranes; type: cell membranes
Summary of the method: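 Rat cortical synaptic membranes; [3H]glycine at 10 nM (KD 75 nM under these conditions). Test compound from 1 mM stock in 50% DMSO, diluted in buffer; four to six concentrations in triplicate, three or four displacement curves. IC50 by curve fitting, converted to Ki by Cheng-Prusoff.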

[11] = molecular target: Glutamate receptor ionotropic, kainate (Rattus norvegicus) (UniProt P22756+Q01812+P42260+P42264+Q63273); assay: Inhibition of [3H]KA binding to kainate receptor in rat brain membranes; type: cell membranes; parameters: concentration or dose not given beside the values; conditions: concentration not given here
Summary of the method: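 Rat membranes resuspended at 0.5 mg protein/mL in 0.05 M Tris-citrate pH 7.4, preincubated 37 °C for 30 min, washed three times in ice-cold buffer. Incubated on ice for 60 min with 5 nM [3H]kainate and test compound. Nonspecific binding defined with 1 mM glutamate. Bound ligand recovered by GF/C filtration. Single-point inhibition measured at 100 µM.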

[12] = molecular target: Glutamate receptor ionotropic, kainate; assay: Inhibition of specific binding of [3H]KA at kainate receptor in rat brain membranes; type: cell membranes
Summary of the method: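 Membranes preincubated at 37 °C for 30 min in 0.05 M Tris-citrate pH 7.4, then washed; 0.2-0.3 mg protein with 5 nM [3H]kainate on ice for 60 min. Nonspecific binding defined with 1 mM glutamate; bound ligand separated by glass-fibre filtration.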

[13] = Inhibition of specific binding of [3H]KA against iGluRs

Row | IC50 [4] | Ki [5] | inhibition [8] | inhibition [11] | Compound | also measured
1 | – | – | – | – | O=C(O)c1cc(O)c2c(Cl)cc(Cl)cc2n1 | IC50 [1]: 4.7 µM; Ki (Glutamate NMDA receptor [2]): 0.09 µM
2 | 20 µM | 4.3 µM | – | – | O=C(O)c1nc2c(=O)[nH]c3cc(Cl)c(-n4cccn4)cc3n2n1 | IC50 (Glutamate NMDA receptor [3]): 16.8 µM; Ki (Glutamate NMDA receptor [2]): 5.3 µM; IC50 [6]: 3 µM; IC50 [7]: 150 µM
3 | – | – | 3% | – | NS(=O)(=O)c1cccc2c1c([N+](=O)[O-])cc1nc(O)c(O)nc12 [NBQX] | IC50 (Glutamate NMDA receptor [3]): 0.2 µM
4 | – | – | 35% | – | CCOC(=O)c1nc2c(O)nc3ccc([N+](=O)[O-])cc3n2n1 | –
5 | – | – | 45% | – | O=C(O)c1nc2c(O)nc3cc(Cl)c(-n4ccnc4)cc3n2n1 | inhibition [9]: 45%
6 | 8.9 µM | 0.53 µM | – | – | O=Cc1ccn(-c2cc3c(cc2Cl)nc(O)c2nc(C(=O)O)nn23)c1 | IC50 (Glutamate NMDA receptor [3]): 43 µM; IC50 [1]: 23 µM; Ki (Glutamate NMDA receptor [10]): 28 µM; IC50 [6]: 1.2 µM
7 | – | – | – | – | O=C(O)c1nc2c(O)nc3cc(Cl)c(-n4cnnc4)cc3n2n1 [TQX-173] | IC50 (Glutamate NMDA receptor [3]): 68 µM; IC50 [1]: 46 µM; Ki (Glutamate NMDA receptor [2]): 33.5 µM; IC50 [6]: 2.3 µM
8 | 36 µM | 0.86 µM | – | – | O=C(O)c1nc2c(O)nc3cc(Cl)c(-n4cccc4)cc3n2n1 | IC50 (Glutamate NMDA receptor [3]): 11.7 µM; Ki (Glutamate NMDA receptor [10]): 0.86 µM; IC50 [6]: 3 µM; IC50 [7]: 52 µM
9 | 84 µM | 20.4 µM | – | – | CCOC(=O)c1nc2c(=O)[nH]c3cc(Cl)c(N)cc3n2n1 | Ki (Glutamate NMDA receptor [2]): 4.8 µM
10 | 22.4 µM | 4.9 µM | – | – | Nc1cc2c(cc1Cl)nc(O)c1nc(C(=O)O)nn12 | IC50 (Glutamate NMDA receptor [3]): 5.6 µM; Ki (Glutamate NMDA receptor [2]): 3.6 µM
11 | – | 17.2 µM | 28% | 29% | CCOC(=O)c1nc2c(O)nc3cc(Cl)c(-n4cncn4)cc3n2n1 | –
12 | – | – | – | 20% | CCOC(=O)c1nc2c(O)nc3cc(Cl)c(-n4cccn4)cc3n2n1 | Ki [12]: 7.1 µM
13 | – | 4.3 µM | 0% | 44% | O=C(O)c1nc2c(O)nc3cc(-n4cnnc4)ccc3n2n1 | –
14 | – | 10.1 µM | 8% | 35% | CCOC(=O)c1nc2c(O)nc3cc(-n4cnnc4)ccc3n2n1 | –
15 | 81 µM | 44 µM | 35% | – | Nc1ccc2nc(O)c3nc(C(=O)O)nn3c2c1 | –
16 | – | – | 39% | – | CCOC(=O)c1nc2c(O)nc3cc(Cl)c(-n4ccnc4)cc3n2n1 | –
17 | – | – | – | 16% | O=C(O)c1nc2c(O)nc3ccc([N+](=O)[O-])cc3n2n1 | Ki (Glutamate NMDA receptor [2]): 79.4 µM
18 | – | – | 0% | 20% | CCOC(=O)c1nc2c(O)nc3ccc(-n4cnnc4)cc3n2n1 | –
19 | – | 3.7 µM | 35% | – | O=C(O)c1nc2c(O)nc3cc(Cl)c(-n4cncn4)cc3n2n1 | inhibition [9]: 30%; IC50 [6]: 12 µM; IC50 [7]: 350 µM; IC50 [13]: 48 µM
20 | – | – | – | – | O=C(O)c1nc2c(O)nc3cc(Cl)c([N+](=O)[O-])cc3n2n1 | IC50 (Glutamate NMDA receptor [3]): 17.8 µM; Ki [12]: 2.2 µM
21 | – | 18.4 µM | – | 7% | CCOC(=O)c1nc2c(O)nc3cc(Cl)c(-n4cccc4)cc3n2n1 | Ki [12]: 23 µM
22 | 88 µM | 1.9 µM | – | – | CCOC(=O)c1nc2c(O)nc3cc(Cl)c(-n4ccc(C=O)c4)cc3n2n1 | Ki (Glutamate NMDA receptor [10]): 19 µM
23 | – | – | 16% | – | CCOC(=O)c1nc2c(O)nc3ccc(N)cc3n2n1 | –
24 | – | 47 µM | 10.2% | 35% | CCOC(=O)c1nc2c(O)nc3cc(Cl)c([N+](=O)[O-])cc3n2n1 | –
25 | 90 µM | 17.2 µM | 0% | – | O=C(O)c1nc2c(O)nc3ccc(-n4cnnc4)cc3n2n1 | inhibition [9]: 20%
26 | – | – | 15% | – | CCOC(=O)c1nc2c(O)nc3cc(Cl)c(-n4cnnc4)cc3n2n1 | –
